Data from publication PMC9042899 (RSC Advances, 2021).

Key:
AP = conditions: traditional AP inhibitors; ref 34g; cited from earlier work
[1] = molecular target: CIAP (calf intestinal alkaline phosphatase) (Bos taurus, UniProt P19111); test: Alkaline phosphatase; assay type: biochemical; conditions: for IC50: Alkaline phosphatase IC50 ± SEM, CIAP, substrate p-NPP, pH 9.5, 37 °C, mean ± SEM, NA = No activity
alkaline phosphatase = test: Enzyme inhibition kinetic study; assay type: biochemical; conditions: inhibitor 0.00, 1.15, 2.30, 4.60 and 9.20 μM; substrate p-NPP
How it was run: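 Enzyme, buffer and pre-incubation were as in the AP inhibition assay. p-NPP was used at 10, 5, 2.5, […] and 0.625 mM. Maximum initial velocities came from the linear part of absorbance over up to 10 min. Inhibition type was assigned from Lineweaver–Burk plots of 1/V vs. 1/[S].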

Chain of CIAP (calf intestinal alkaline phosphatase) (P19111 20-506 limits assumed): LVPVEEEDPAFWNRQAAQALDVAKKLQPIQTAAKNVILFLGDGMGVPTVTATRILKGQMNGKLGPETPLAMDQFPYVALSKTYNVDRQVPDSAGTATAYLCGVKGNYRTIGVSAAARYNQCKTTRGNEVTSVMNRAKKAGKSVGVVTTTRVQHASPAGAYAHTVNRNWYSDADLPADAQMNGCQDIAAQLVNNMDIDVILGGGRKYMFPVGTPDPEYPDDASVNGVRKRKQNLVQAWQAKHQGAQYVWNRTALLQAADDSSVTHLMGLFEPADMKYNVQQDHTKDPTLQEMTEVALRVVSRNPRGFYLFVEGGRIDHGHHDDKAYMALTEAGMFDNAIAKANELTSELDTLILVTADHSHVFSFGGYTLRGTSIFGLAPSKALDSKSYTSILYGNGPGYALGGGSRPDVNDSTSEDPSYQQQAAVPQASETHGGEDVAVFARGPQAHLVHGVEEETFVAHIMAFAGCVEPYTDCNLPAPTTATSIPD

Row | IC50 [1] [µM] | Structure (SMILES) | further results
1 | – | Cn1c(=O)c2[nH]cnc2n(C)c1=O [theophylline] | Ki (AP): 82 µM
2 | 2.33 ± 0.059 | CCCOc1ccc(C=C2Oc3cc(Cl)cc([N+](=O)[O-])c3C2=O)cc1OC [Compound 21, 6-Chloro-2-(3-methoxy-4-propoxybenzylidene)-4-nitrobenzofuran-3(2H)-one] | –
3 | 6.97 ± 0.097 | CCCOc1ccc(C=CC(=O)c2cc(Cl)cc([N+](=O)[O-])c2O)cc1OC [Compound 10, 1-(5-Chloro-2-hydroxy-3-nitrophenyl)-3-(3-methoxy-4-propoxyphenyl)prop-2-en-1-one] | –
4 | 3.02 ± 0.087 | CN(C)c1ccc(C=CC(=O)c2cc(Cl)cc([N+](=O)[O-])c2O)cc1 [Compound 6, 1-(5-Chloro-2-hydroxy-3-nitrophenyl)-3-(4-(dimethylamino)phenyl)prop-2-en-1-one] | –
5 | 5.54 ± 0.079 | COc1cc(C=C2Oc3cc(Cl)cc([N+](=O)[O-])c3C2=O)ccc1OCc1ccccc1 [Compound 22, 2-(4-(Benzyloxy)-3-methoxybenzylidene)-6-chloro-4-nitrobenzofuran-3(2H)-one] | –
6 | 2.13 ± 0.034 | O=C1C(=Cc2ccc(Cl)cc2)Oc2cc(Cl)cc([N+](=O)[O-])c21 [Compound 16, 6-Chloro-2-(4-chlorobenzylidene)-4-nitrobenzofuran-3(2H)-one] | –
7 | 4.88 ± 0.086 | O=C1C(=Cc2ccc(F)cc2)Oc2cc(Cl)cc([N+](=O)[O-])c21 [Compound 17, 6-Chloro-2-(4-fluorobenzylidene)-4-nitrobenzofuran-3(2H)-one] | –
8 | – | c1ccc([C@H]2CN3CCSC3=N2)cc1 [levamisole] | Ki (AP): 16 µM
9 | 4.31 ± 0.154 | O=C(C=Cc1ccco1)c1cc(Br)cc(Br)c1O [Compound 1, 1-(3,5-Dibromo-2-hydroxyphenyl)-3-(furan-2-yl)prop-2-en-1-one] | –
10 | 2.16 ± 0.048 | O=C1C(=Cc2ccc(Cl)cc2)Oc2cc(Br)cc(Br)c21 [Compound 12, 4,6-Dibromo-2-(4-chlorobenzylidene)benzofuran-3(2H)-one] | –
11 | 9.56 ± 0.263 | COc1cc(C=CC(=O)c2cc(Cl)cc([N+](=O)[O-])c2O)ccc1OCc1ccccc1 [Compound 11, 3-(4-(Benzyloxy)-3-methoxyphenyl)-1-(5-chloro-2-hydroxy-3-nitrophenyl)prop-2-en-1-one] | –
12 | 1.15 ± 0.043 | Cc1ccc(C=C2Oc3cc(Cl)cc([N+](=O)[O-])c3C2=O)c(C)c1 [Compound 18, 6-Chloro-2-(2,4-dimethylbenzylidene)-4-nitrobenzofuran-3(2H)-one] | –
13 | 5.88 ± 0.083 | O=C1C(=Cc2cccs2)Oc2cc(Cl)cc([N+](=O)[O-])c21 [Compound 19, 6-Chloro-4-nitro-2-(thiophen-2-ylmethylene)benzofuran-3(2H)-one] | –
14 | 12.6 ± 0.298 | Cc1ccc(C=CC(=O)c2cc(Cl)cc([N+](=O)[O-])c2O)c(C)c1 [Compound 8, 1-(5-Chloro-2-hydroxy-3-nitrophenyl)-3-(2,4-dimethylphenyl)prop-2-en-1-one] | –
15 | 8.45 ± 0.245 | O=C(C=Cc1cccs1)c1cc(Cl)cc([N+](=O)[O-])c1O [Compound 9, 1-(5-Chloro-2-hydroxy-3-nitrophenyl)-3-(thiophen-2-yl)prop-2-en-1-one] | –
16 | 2.15 ± 0.056 | CN(C)c1ccc(C=C2Oc3cc(Cl)cc([N+](=O)[O-])c3C2=O)cc1 [Compound 15, 6-Chloro-2-(4-(dimethylamino)benzylidene)-4-nitrobenzofuran-3(2H)-one] | –
17 | 5.79 ± 0.081 | O=C1C(=Cc2ccc(C(F)(F)F)cc2)Oc2cc(Br)cc(Br)c21 [Compound 13, 4,6-Dibromo-2-(4-(trifluoromethyl)benzylidene)benzofuran-3(2H)-one] | –
18 | 3.14 ± 0.176 | COc1ccc(C=CC(=O)c2cc(Cl)cc([N+](=O)[O-])c2O)cc1 [Compound 4, 1-(5-Chloro-2-hydroxy-3-nitrophenyl)-3-(4-methoxyphenyl)prop-2-en-1-one] | –
19 | 7.55 ± 0.265 | O=C(C=Cc1ccc(F)cc1)c1cc(Cl)cc([N+](=O)[O-])c1O [Compound 5, 1-(5-Chloro-2-hydroxy-3-nitrophenyl)-3-(4-fluorophenyl)prop-2-en-1-one] | –
20 | 6.23 ± 0.098 | O=C(C=Cc1ccc(Cl)cc1)c1cc(Br)cc(Br)c1O [Compound 2, 3-(4-Chlorophenyl)-1-(3,5-dibromo-2-hydroxyphenyl)prop-2-en-1-one] | –
21 | 4.66 ± 0.051 | O=C1C(=Cc2ccco2)Oc2cc(Br)cc(Br)c21 [Compound 14, 4,6-Dibromo-2-(furan-2-ylmethylene)benzofuran-3(2H)-one] | –
22 | 1.05 ± 0.029 | COc1ccc(C=C2Oc3cc(Cl)cc([N+](=O)[O-])c3C2=O)cc1 [Compound 20, 6-Chloro-2-(4-methoxybenzylidene)-4-nitrobenzofuran-3(2H)-one] | type of enzyme inhibition (Lineweaver–Burk plot) (alkaline phosphatase): non-competitive; fold higher inhibition compared to KH2PO4 ([1]; ratio of IC50 values vs standard KH2PO4): ~2.6 fold
